Measurements as given in ChEMBL document CHEMBL1649441, “Potency and bactericidal activity of iclaprim against recent clinical gram-positive isolates” (2009).
≈ marks a conversion by molar mass, not a printed value.

Legend:
Format in all cases: functional
Staphylococcus aureus [1] = assay: Antibacterial activity against Methicillin-sensitive Staphylococcus aureus by CLSI broth microdilution method
Staphylococcus aureus [2] = assay: Antibacterial activity against Methicillin-resistant Staphylococcus aureus assessed as inhibition of bacterial growth at 4 ug/ml by CLSI broth microdilution method
Outline: (§1)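 Recent clinical isolates from skin/soft tissue, bloodstream and respiratory specimens. Tested by broth microdilution per CLSI M7-A7 and M100-S18, with the appropriate quality controls. The thymidine content of the test medium was assessed to rule out artifactual inhibition.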

[3] = system: Streptococcus sp. 'group A'; assay: Antibacterial activity against Beta-hemolytic Streptococcus group A assessed as inhibition of bacterial growth at 4 ug/ml by CLSI broth microdilution method
Outline: (§2)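 Clinical isolates from skin/soft tissue, bloodstream and respiratory specimens were tested by broth microdilution per CLSI M7-A7 and M100-S18, with quality controls. Values are the number of isolates inhibited at each concentration, or MIC / percent susceptible. Highest concentration tested was 8 µg/ml for iclaprim and trimethoprim-sulfamethoxazole, and 64 µg/ml for trimethoprim.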

Staphylococcus aureus [4] = assay: Antibacterial activity against Methicillin-sensitive Staphylococcus aureus assessed as inhibition of bacterial growth at 2 ug/ml by CLSI broth microdilution method
Enterococcus faecalis [5] = assay: Antibacterial activity against Enterococcus faecalis assessed as inhibition of bacterial growth at 0.5 ug/ml by CLSI broth microdilution method; outline: as §2
Enterococcus faecium [6] = assay: Antibacterial activity against Enterococcus faecium assessed as inhibition of bacterial growth at 2 ug/ml by CLSI broth microdilution method
Enterococcus faecium [7] = assay: Antibacterial activity against Enterococcus faecium by CLSI broth microdilution method
Enterococcus faecium [8] = assay: Antibacterial activity against Enterococcus faecium assessed as inhibition of bacterial growth at 4 ug/ml by CLSI broth microdilution method
[9] = system: Streptococcus sp. 'group B'; assay: (§3) Antibacterial activity against Beta-hemolytic Streptococcus group B assessed as inhibition of bacterial growth at […] by CLSI broth microdilution method
Staphylococcus aureus [10] = assay: (§4) Antibacterial activity against Methicillin-resistant Staphylococcus aureus assessed as inhibition of bacterial growth at […] by CLSI broth microdilution method
[11] = system: Streptococcus sp. 'group B'; assay: Antibacterial activity against Beta-hemolytic Streptococcus group B assessed as inhibition of bacterial growth at 0.03 ug/ml by CLSI broth microdilution method; outline: as §2
Enterococcus faecium [12] = assay: Antibacterial activity against Enterococcus faecium assessed as inhibition of bacterial growth at 0.5 ug/ml by CLSI broth microdilution method
[13] = system: Streptococcus sp. 'group B'; assay: Antibacterial activity against Beta-hemolytic Streptococcus group B assessed as inhibition of bacterial growth at 1 ug/ml by CLSI broth microdilution method; outline: as §2
[14] = system: Streptococcus sp. 'group A'; assay: (§5) Antibacterial activity against Beta-hemolytic Streptococcus group A assessed as inhibition of bacterial growth at […] by CLSI broth microdilution method
[15] = system: Streptococcus sp. 'group B'; assay: as §3; remark: listed apart in the source
[16] = system: Streptococcus sp. 'group A'; assay: Antibacterial activity against Beta-hemolytic Streptococcus group A assessed as inhibition of bacterial growth at 1 ug/ml by CLSI broth microdilution method; outline: as §2
Enterococcus faecalis [17] = assay: Antibacterial activity against Enterococcus faecalis assessed as inhibition of bacterial growth at 2 ug/ml by CLSI broth microdilution method; outline: as §2
Enterococcus faecium [18] = assay: Antibacterial activity against Enterococcus faecium assessed as inhibition of bacterial growth at 0.06 ug/ml by CLSI broth microdilution method; outline: as §2
Staphylococcus aureus [19] = assay: Antibacterial activity against Methicillin-sensitive Staphylococcus aureus assessed as inhibition of bacterial growth at 0.03 ug/ml by CLSI broth microdilution method; parameters: Activity: scale not given: the % may be the effect or the level left; outline: as §1
Staphylococcus aureus [20] = assay: Antibacterial activity against Methicillin-resistant Staphylococcus aureus assessed as inhibition of bacterial growth at 8 ug/ml by CLSI broth microdilution method; outline: as §1
Enterococcus faecalis [21] = assay: (§6) Antibacterial activity against Enterococcus faecalis assessed as inhibition of bacterial growth at […] by CLSI broth microdilution method
[22] = system: Streptococcus sp. 'group A'; assay: Antibacterial activity against Beta-hemolytic Streptococcus group A assessed as inhibition of bacterial growth at 8 ug/ml by CLSI broth microdilution method; outline: as §2
[23] = system: Streptococcus sp. 'group A'; assay: Antibacterial activity against Beta-hemolytic Streptococcus group A assessed as inhibition of bacterial growth at 0.03 ug/ml by CLSI broth microdilution method; outline: as §2
Staphylococcus aureus [24] = assay: Antibacterial activity against Methicillin-sensitive Staphylococcus aureus assessed as inhibition of bacterial growth at 0.06 ug/ml by CLSI broth microdilution method; parameters: Activity: scale not given: the % may be the effect or the level left
Staphylococcus aureus [25] = assay: as §4; remark: listed apart in the source
Staphylococcus aureus [26] = assay: Antibacterial activity against Methicillin-sensitive Staphylococcus aureus assessed as inhibition of bacterial growth at 0.5 ug/ml by CLSI broth microdilution method
Staphylococcus aureus [27] = assay: Antibacterial activity against Methicillin-sensitive Staphylococcus aureus assessed as inhibition of bacterial growth at 4 ug/ml by CLSI broth microdilution method
Staphylococcus aureus [28] = assay: Antibacterial activity against Methicillin-resistant Staphylococcus aureus assessed as inhibition of bacterial growth at 0.06 ug/ml by CLSI broth microdilution method; outline: as §1
[29] = system: Streptococcus sp. 'group A'; assay: Antibacterial activity against Beta-hemolytic Streptococcus group A by CLSI broth microdilution method; outline: as §2
Enterococcus faecium [30] = assay: Antibacterial activity against Enterococcus faecium assessed as inhibition of bacterial growth at 1 ug/ml by CLSI broth microdilution method
Enterococcus faecalis [31] = assay: Antibacterial activity against Enterococcus faecalis assessed as inhibition of bacterial growth at 0.06 ug/ml by CLSI broth microdilution method; outline: as §2
Enterococcus faecium [32] = assay: Antibacterial activity against Enterococcus faecium assessed as inhibition of bacterial growth at 0.03 ug/ml by CLSI broth microdilution method; outline: as §2
Enterococcus faecalis [33] = assay: Antibacterial activity against Enterococcus faecalis assessed as inhibition of bacterial growth at 1 ug/ml by CLSI broth microdilution method; outline: as §2
Enterococcus faecalis [34] = assay: Antibacterial activity against Enterococcus faecalis assessed as inhibition of bacterial growth at 8 ug/ml by CLSI broth microdilution method; outline: as §2
Enterococcus faecalis [35] = assay: as §6; remark: listed apart in the source
Enterococcus faecalis [36] = assay: Antibacterial activity against Enterococcus faecalis assessed as inhibition of bacterial growth at 0.03 ug/ml by CLSI broth microdilution method; outline: as §2
Staphylococcus aureus [37] = assay: Antibacterial activity against Methicillin-sensitive Staphylococcus aureus assessed as inhibition of bacterial growth at […] by CLSI broth microdilution method; parameters: Activity: scale not given: the % may be the effect or the level left
[38] = system: Streptococcus sp. 'group B'; assay: Antibacterial activity against Beta-hemolytic Streptococcus group B assessed as inhibition of bacterial growth at 4 ug/ml by CLSI broth microdilution method; outline: as §2
[39] = system: Streptococcus sp. 'group B'; assay: Antibacterial activity against Beta-hemolytic Streptococcus group B by CLSI broth microdilution method; outline: as §2
Enterococcus faecalis [40] = assay: Antibacterial activity against Enterococcus faecalis assessed as inhibition of bacterial growth at >8 ug/ml by CLSI broth microdilution method; outline: as §2
Enterococcus faecium [41] = assay: Antibacterial activity against Enterococcus faecium assessed as inhibition of bacterial growth at […] by CLSI broth microdilution method
Enterococcus faecalis [42] = assay: Antibacterial activity against Enterococcus faecalis assessed as inhibition of bacterial growth at 4 ug/ml by CLSI broth microdilution method; outline: as §2
[43] = system: Streptococcus sp. 'group B'; assay: Antibacterial activity against Beta-hemolytic Streptococcus group B assessed as inhibition of bacterial growth at 0.5 ug/ml by CLSI broth microdilution method; outline: as §2
[44] = system: Streptococcus sp. 'group A'; assay: as §5; remark: listed apart in the source

COc1cc(Cc2cnc(N)nc2N)c2c(c1OC)OC(C1CC1)C=C2 (stereo unspecified)
MIC50 (Staphylococcus aureus [1]): 0.06 µg/mL (≈ 0.169 µM) | MIC90 (Staphylococcus aureus [1]): 0.12 µg/mL (≈ 0.339 µM) | inhibition at 4 µg/mL (Staphylococcus aureus [2]): 97.9% | inhibition at 4 µg/mL [3]: 100% | inhibition at 2 µg/mL (Staphylococcus aureus [4]): 98.7% | inhibition at 0.5 µg/mL (Enterococcus faecalis [5]): 70.6% | inhibition at 2 µg/mL (Enterococcus faecium [6]): 58.1% | MIC50 (Enterococcus faecium [7]): 2 µg/mL (≈ 5.64 µM) | MIC90 (Enterococcus faecium [7]): > 8 µg/mL | inhibition at 4 µg/mL (Enterococcus faecium [8]): 74.9% | inhibition at […] [9]: 55.4% | inhibition at […] (Staphylococcus aureus [10]): 91.1% | inhibition at 0.03 µg/mL [11]: 0.5% | inhibition at 0.5 µg/mL (Enterococcus faecium [12]): 39.3% | inhibition at 1 µg/mL [13]: 100% | inhibition at […] [14]: 100% | inhibition at […] [15]: 91.2% | inhibition at 1 µg/mL [16]: 100% | inhibition at 2 µg/mL (Enterococcus faecalis [17]): 71.9% | inhibition at 0.06 µg/mL (Enterococcus faecium [18]): 37.6% | inhibition at 0.03 µg/mL (Staphylococcus aureus [19]; Staphylococcus aureus): 6.1% | inhibition at 8 µg/mL (Staphylococcus aureus [20]): 100% | inhibition at […] (Enterococcus faecalis [21]): 70.6% | inhibition at 8 µg/mL [22]: 100% | inhibition at 0.03 µg/mL [23]: 94.9% | inhibition at 0.06 µg/mL (Staphylococcus aureus [24]; Staphylococcus aureus): 58.8% | inhibition at […] (Staphylococcus aureus [25]): 92.3% | inhibition at 0.5 µg/mL (Staphylococcus aureus [26]): 98.6% | inhibition at 4 µg/mL (Staphylococcus aureus [27]): 99.9% | inhibition at 0.06 µg/mL (Staphylococcus aureus [28]): 69.6% | MIC50 [29]: 0.015 µg/mL (≈ 0.0423 µM) | MIC90 [29]: 0.03 µg/mL (≈ 0.0846 µM) | inhibition at 1 µg/mL (Enterococcus faecium [30]): 42.2% | inhibition at 0.06 µg/mL (Enterococcus faecalis [31]): 67.1% | inhibition at 0.03 µg/mL (Enterococcus faecium [32]): 37.6% | inhibition at 1 µg/mL (Enterococcus faecalis [33]): 71% | inhibition at 8 µg/mL (Enterococcus faecalis [34]): 1.9% | inhibition at […] (Enterococcus faecalis [35]): 69% | inhibition at 0.03 µg/mL (Enterococcus faecalis [36]): 63.9% | inhibition at […] (Staphylococcus aureus [37]; Staphylococcus aureus): 95.6% | inhibition at 4 µg/mL [38]: 100% | MIC50 [39]: 0.12 µg/mL (≈ 0.339 µM) | MIC90 [39]: 0.25 µg/mL (≈ 0.705 µM) | inhibition (INH) (Enterococcus faecalis [40]): 100% | inhibition at […] (Enterococcus faecium [41]): 38% | inhibition at 4 µg/mL (Enterococcus faecalis [42]): 96.8% | inhibition at 0.5 µg/mL [43]: 100% | inhibition at […] [44]: 100%

COc1cc(Cc2cnc(N)nc2N)cc(OC)c1OC [TRIMETHOPRIM]
MIC50 (Staphylococcus aureus [1]): 1 µg/mL (≈ 3.44 µM) | MIC90 (Staphylococcus aureus [1]): 1 µg/mL (≈ 3.44 µM) | inhibition at 4 µg/mL (Staphylococcus aureus [2]): 92.5% | inhibition at 4 µg/mL [3]: 100% | inhibition at 2 µg/mL (Staphylococcus aureus [4]): 97.8% | inhibition at 0.5 µg/mL (Enterococcus faecalis [5]): 62.9% | inhibition at 2 µg/mL (Enterococcus faecium [6]): 38.3% | MIC50 (Enterococcus faecium [7]): 32 µg/mL (≈ 110 µM) | MIC90 (Enterococcus faecium [7]): > 64 µg/mL | inhibition at 4 µg/mL (Enterococcus faecium [8]): 38.9% | inhibition at […] [9]: 0% | inhibition at […] (Staphylococcus aureus [10]): 0.2% | inhibition at 0.03 µg/mL [11]: 0% | inhibition at 0.5 µg/mL (Enterococcus faecium [12]): 37.6% | inhibition at 1 µg/mL [13]: 51% | inhibition at […] [14]: 45.9% | inhibition at […] [15]: 0.5% | inhibition at 1 µg/mL [16]: 99.5% | inhibition at 2 µg/mL (Enterococcus faecalis [17]): 67.7% | inhibition at 0.06 µg/mL (Enterococcus faecium [18]): 30.4% | Activity (Staphylococcus aureus [19]): 0% | inhibition at 8 µg/mL (Staphylococcus aureus [20]): 92.9% | inhibition at […] (Enterococcus faecalis [21]): 56.5% | inhibition at 8 µg/mL [22]: 100% | inhibition at 0.03 µg/mL [23]: 0.8% | Activity (Staphylococcus aureus [24]): 0.1% | inhibition at […] (Staphylococcus aureus [25]): 5.7% | inhibition at 0.5 µg/mL (Staphylococcus aureus [26]): 34.3% | inhibition at 4 µg/mL (Staphylococcus aureus [27]): 98.5% | inhibition at 0.06 µg/mL (Staphylococcus aureus [28]): < 0.1% | MIC50 [29]: 0.25 µg/mL (≈ 0.861 µM) | MIC90 [29]: 0.5 µg/mL (≈ 1.72 µM) | inhibition at 1 µg/mL (Enterococcus faecium [30]): 38% | inhibition at 0.06 µg/mL (Enterococcus faecalis [31]): 4.2% | inhibition at 0.03 µg/mL (Enterococcus faecium [32]): 13.9% | inhibition at 1 µg/mL (Enterococcus faecalis [33]): 64.5% | inhibition at 8 µg/mL (Enterococcus faecalis [34]): 70.6% | inhibition at […] (Enterococcus faecalis [35]): 29.7% | inhibition at 0.03 µg/mL (Enterococcus faecalis [36]): 0.6% | Activity (Staphylococcus aureus [37]): 0.3% | inhibition at 4 µg/mL [38]: 99.5% | MIC50 [39]: 1 µg/mL (≈ 3.44 µM) | MIC90 [39]: 4 µg/mL (≈ 13.8 µM) | inhibition (INH) (Enterococcus faecalis [40]): 100% | inhibition at […] (Enterococcus faecium [41]): 36% | inhibition at 4 µg/mL (Enterococcus faecalis [42]): 70% | inhibition at 0.5 µg/mL [43]: 5.9% | inhibition at […] [44]: 84.6%
